ChEMBL document CHEMBL1134957, “Synthesis and SAR of 4-carboxy-2-azetidinone mechanism-based tryptase inhibitors” (Bioorg Med Chem Lett, 2002)

Legend:
[1] = Aqueous Stability (half-life period) at pH 7 and 37 degrees; format: ADME; conditions: aqueous solution
Outline: (§1)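 Compound half-life, reported in hours, was measured by incubation in aqueous buffer at 37 °C, run separately at pH 7 and pH 9.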

[2] = Aqueous Stability (half-life period) at pH 9 and 37 degrees; format: ADME; conditions: aqueous solution; outline: as §1
Tryptase = Tryptase (Homo sapiens, UniProt Q9BZJ3+Q15661+Q9NRR2); assay: In vitro inhibition of human tryptase.
Homo sapiens [3] = species on record: Homo sapiens; assay: Selectivity for human tryptase compared to human urokinase plasminogen activator.
Homo sapiens [4] = species on record: Homo sapiens; assay: Selectivity for human tryptase compared to human plasmin.
Homo sapiens [5] = species on record: Homo sapiens; assay: Selectivity for human tryptase compared to human thrombin.
Homo sapiens [6] = species on record: Homo sapiens; assay: Selectivity for human tryptase compared to human tissue plasminogen activator tissue.
Homo sapiens [7] = species on record: Homo sapiens; assay: Selectivity for human tryptase compared to human trypsin.
Homo sapiens [8] = species on record: Homo sapiens; assay: Ratio of inhibitiroy activities against human tryptase and human plasminogen activator urokinase microPa
Cavia porcellus [9] = species on record: Cavia porcellus; assay: Effect (decrease in dynamic lung compliance) on pulmonary mechanics of ovalbumin-sensitized guinea pigs following allergen induced bronchoconstriction; format: functional
Outline: (§2)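 Guinea pigs were sensitized by ip ovalbumin with aluminum hydroxide on days 0 and 14, plus cyclophosphamide (30 mg/kg) on day 12, and used between days 35 and 65. Under Na-pentobarbital anesthesia they were mechanically ventilated, with intratracheal flow and pressure recorded in real time. Ten min before iv ovalbumin challenge, compound was given as an intratracheal aerosol spray. Rlung and Cdyn were recorded as % change (n=9).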

Cavia porcellus [10] = assay: Effect (decrease in dynamic lung compliance) on pulmonary mechanics of ovalbumin-sensitized guinea pigs following allergen induced bronchoconstriction upon intratracheal dosage of 75 ug/kg 10 min prior to ovalbumin challenge; format: functional; outline: as §2
Cavia porcellus [11] = species on record: Cavia porcellus; assay: Dose required for the inhibition of the cellular inflammatory response in ovalbumin-sensitized guinea pigs was evaluated by the reduction in cell count by 70-80%; format: functional
Outline: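 Ovalbumin-sensitized guinea pigs were given saline or compound as an intratracheal spray at two dose levels (75 or 225 per kg), and the tracheal incision was closed. Ovalbumin was injected into the jugular vein about 6 min after dosing, and the animals recovered from anesthesia. Bronchoalveolar lavage cell counts and protein were measured 24 h later. Controls were sham-operated animals without ovalbumin challenge.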

Cavia porcellus [12] = species on record: Cavia porcellus; assay: Effect (increase in lung resistance (Rlung)) on pulmonary mechanics of ovalbumin-sensitized guinea pigs following allergen induced bronchoconstriction; format: functional; outline: as §2
Cavia porcellus [13] = assay: Effect (increase in lung resistance (Rlung)) on pulmonary mechanics of ovalbumin-sensitized guinea pigs following allergen induced bronchoconstriction upon intratracheal dosage of 75 ug/kg 10 min prior to ovalbumin challenge; format: functional; outline: as §2

Structure (SMILES)	half-life [1] [h]	half-life [2] [h]	IC50 (Tryptase) [nM]	Selectivity ratio (Homo sapiens [3])	Selectivity ratio (Homo sapiens [4])	Selectivity ratio (Homo sapiens [5])	Selectivity ratio (Homo sapiens [6])	Selectivity ratio (Homo sapiens [7])	Selectivity ratio (Homo sapiens [8])	Cdyn (Cavia porcellus [9]) [% delta]	Cdyn (Cavia porcellus [10]) [% delta]	Dose (Cavia porcellus [11]) [mg/kg]	Rlung (Cavia porcellus [12]) [% delta]	Rlung (Cavia porcellus [13]) [% delta]
N=C(N)NCCC[C@H]1C(=O)N(C(=O)N2CCN(C(=O)OCCc3ccccc3)CC2)[C@@H]1C(=O)O	> 48	7	0.7	926	302	3320	14200	8						
CC(C)(C)OC(=O)N1CCN(C(=O)N2C(=O)[C@H](CCCN=C(N)N)[C@H]2C(N)=O)CC1 (single isomer, unassigned)	42	0.3	0.4	82	227	105	8300	6						
N=C(N)NCCC[C@H]1C(=O)N(C(=O)c2ccc(-c3ccccc3)cc2)[C@@H]1C(=O)O	11.1	< 0.1	1	3270	8	65	1610	2						
CCN(CC)C(=O)N1CCN(C(=O)N2C(=O)[C@H](CCCN=C(N)N)[C@H]2C(=O)O)CC1	> 48	6.4	5	520	227	> 6600	> 6600	3						
N=C(N)NCCC[C@H]1C(=O)N(C(=O)NCc2ccccc2)[C@@H]1C(=O)O	> 48	6.8	71	16	45	465	465	2						
N=C(N)NCCC[C@H]1C(=O)N(S(=O)(=O)c2ccc(-c3ccccc3)cc2)[C@@H]1C(=O)O	10.6	< 0.1	1	44	47	7	4370	1						
COC(=O)N1CCN(C(=O)N2C(=O)[C@H](CCCN=C(N)N)[C@H]2C(=O)O)CC1	> 48	5.6	9		210	683	> 1200	2	70					
CC(C)(C)C(=O)N1CCN(C(=O)N2C(=O)[C@H](CCCN=C(N)N)[C@H]2C(=O)O)CC1	> 48	2.5	7	154	232	> 1500	> 1500	3						
CC(C)(C)OC(=O)N1CCN(C(=O)N2C(=O)[C@H](CCCN=C(N)N)[C@H]2C(=O)O)CC1	> 48	6.2	4	218	295	> 8250	> 8250	8						
N=C(N)NCCC[C@H]1C(=O)N(C(=O)N2CCN(C(=O)c3ccccc3)CC2)[C@@H]1C(=O)O	> 48	3.9	5.2	142	332	286	> 2000	1						
N=C(N)NCCC[C@H]1C(=O)N(C(=O)Nc2ccccc2)[C@@H]1C(=O)O (relative stereo)			992											
N=C(N)NCCC[C@H]1C(=O)N(C(=O)Nc2ccccc2)[C@@H]1C(=O)O (stereo in doubt; 8a) [listing 1 of 2 here]	> 48	2.2	6											
CNC(=O)[C@@H]1[C@@H](CCCN=C(N)N)C(=O)N1C(=O)N1CCN(C(=O)OC(C)(C)C)CC1	31.8	0.3	0.7	75	172	177	6800	3						
CC(C)(C)OC(=O)N1CCN(C(=O)N2C(=O)[C@H](CCCN=C(N)N)[C@H]2C(=O)N2CCCCC2)CC1	> 48	0.8	3	246	205	155	4430	1						
CC(C)(C)CC(=O)N1CCN(C(=O)N2C(=O)[C@H](CCCN=C(N)N)[C@H]2C(=O)O)CC1	> 48	6.5	11	8	314	> 1000	> 1000	1.5						
N=C(N)NCCC[C@H]1C(=O)N(C(=O)c2ccccc2)[C@@H]1C(=O)O			9	3	17	142	128	1						
CC(C)(C)NC(=O)N1CCN(C(=O)N2C(=O)[C@H](CCCN=C(N)N)[C@H]2C(=O)O)CC1	> 48	8	4	135	430	2620	> 8250	18		-69	-43	0.225	421	89
N=C(N)NCCC[C@H]1C(=O)N(C(=O)NC2CCCCC2)[C@@H]1C(=O)O	> 48	9.1												
N=C(N)NCCC[C@H]1C(=O)N(C(=O)N2CCN(S(=O)(=O)c3ccccc3)CC2)[C@@H]1C(=O)O	> 48	1.7	13	43	147	556	> 2500	14						
N=C(N)NCCC[C@H]1C(=O)N(C(=O)Nc2ccccc2)[C@@H]1C(=O)O (stereo in doubt) [listing 1 of 2 here]			5380											
N=C(N)NCCC[C@H]1C(=O)N(C(=O)Nc2ccccc2)[C@@H]1C(=O)O (stereo in doubt) [listing 2 of 2 here]					> 6		> 6	0.3						
N=C(N)NCCC[C@H]1C(=O)N(C(=O)Nc2ccccc2)[C@@H]1C(=O)O (stereo in doubt; 8a) [listing 2 of 2 here]				3	52	1550	117	1						
N=C(N)NCCC[C@H]1C(=O)N(C(=O)c2cccs2)[C@@H]1C(=O)O	8.7	< 0.1	1	5	12	190	109	3						
